Tm and folding enthalpy data for 38 sequences are collected here from the array DNA melting data of Ke et al. (doi:10.1101/2024.01.08.574731).

Series [1] in a line: melting temperature; fluorescence melt of hairpins on a sequencing array, two-state fit, raised by 9.35 °C to match UV melts. The settings on record: sodium 0.088 M. In short, it runs like this: (§1)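 Bootstrapped two-state fits yielded melting temperature and folding enthalpy for library hairpins. Cy3 fluorescence, with annealed Cy3 and quencher oligos, was imaged on a sequenced MiSeq flow cell in 50 mM Na-HEPES pH 8.0, 25 mM NaCl in 2.5 °C steps up to 60 °C, and normalised to pre-quench Cy3 and to control constructs. Four replicates were combined by inverse variance, and fitted temperatures were raised by 9.35 °C to match UV melts.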

The nature of series [2]: folding enthalpy; higher = less favourable; fluorescence melt of hairpins on a sequencing array, two-state fit. The settings on record: sodium 0.088 M. A digest of the protocol: as §1

For GCGGAGTCGAAAGACCGC (((..(((....)))))), the Tm in series [1] was found to be 53.7 °C. Besides, the folding enthalpy in series [2] is -38 kcal/mol.

As for GCGGATACCCGC ((((....)))), the Tm in series [1] was found to be 54.2 °C. For the same sequence, the folding enthalpy in series [2] was -24.3 kcal/mol.

With GCGGATCCGAAAGGACGC (((..(((....)))))), in series [1], the Tm amounted to 53.3 °C. In addition, the folding enthalpy in series [2] was -25.6 kcal/mol.

As to GCGGATCGAAAGATTCGC (((.(((....))).))), the Tm in series [1] stood at 60.8 °C. Besides, the folding enthalpy in series [2] was -45.9 kcal/mol.

Turning to GCGGATGCCCGC ((((....)))), the Tm in series [1] was determined as 55 °C. For the same sequence, the folding enthalpy in series [2] is -14.4 kcal/mol.

Take GCGGATGGAAACGTCCGC (((((.(....).))))): the Tm in series [1] worked out at 62.6 °C. For the same sequence, the folding enthalpy in series [2] was -45.9 kcal/mol.

As to GCGGATGGAAACGTCTGC ((.((.(....).)).)), the Tm in series [1] was 44.3 °C. Also, the folding enthalpy in series [2] was -28.1 kcal/mol.

On to GCGGATTTCCGC ((((....)))), for which the Tm in series [1] was 64.6 °C. For the same sequence, in series [2], the folding enthalpy is -22.4 kcal/mol.

Regarding GCGGCAATCCGC ((((....)))), the Tm in series [1] is 52.3 °C. The folding enthalpy in series [2] is -21.9 kcal/mol.

For GCGGCACCCGC ((((...)))), in series [1], the Tm was found to be 56.4 °C. Moreover, the folding enthalpy in series [2] is -21.9 kcal/mol.

For the sequence GCGGCACCGAAAGGTCGC (((..(((....)))))), the Tm in series [1] was determined as 54.4 °C. For the same sequence, in series [2], the folding enthalpy is -21.1 kcal/mol.

Regarding GCGGCACTCCGC ((((....)))), the Tm in series [1] is 57.5 °C. In addition, the folding enthalpy in series [2] was -25.8 kcal/mol.

On to GCGGCAGACCGC ((((....)))), for which, in series [1], the Tm is 56.2 °C. Further, in series [2], the folding enthalpy is -23.2 kcal/mol.

Consider GCGGCAGGAAACCGCCAC (.(((.(....).))).), for which the Tm in series [1] is 47.5 °C. Besides, the folding enthalpy in series [2] was -12.7 kcal/mol.

As to GCGGCATCCGC ((((...)))), the Tm in series [1] is 54.8 °C. In addition, in series [2], the folding enthalpy was -17.9 kcal/mol.

Consider GCGGCATTCCGC ((((....)))), for which, in series [1], the Tm was determined as 56.1 °C. Also, the folding enthalpy in series [2] was -23.7 kcal/mol.

As to GCGGCCAACCGC ((((....)))), the Tm in series [1] turned out to be 56.2 °C. Also, the folding enthalpy in series [2] is -21.6 kcal/mol.

GCGGCCACGAAAGTGCGC (((..(((....)))))): in series [1], the Tm came to 52.7 °C. In series [2], the folding enthalpy is -17.4 kcal/mol.

As for GCGGCCATCCGC ((((....)))), in series [1], the Tm is 60 °C. Also, the folding enthalpy in series [2] is -18.5 kcal/mol.

On to GCGGCCCCCGC ((((...)))), for which, in series [1], the Tm was determined as 56.6 °C. Also, in series [2], the folding enthalpy was -20.4 kcal/mol.

As to GCGGCCCTCCGC ((((....)))), in series [1], the Tm was found to be 59.6 °C. In series [2], the folding enthalpy was -26.5 kcal/mol.

As for GCGGCCGAAAGGCAACGC ((((((....)))..))), the Tm in series [1] turned out to be 64.3 °C. In addition, in series [2], the folding enthalpy is -19.1 kcal/mol.

Turning to GCGGCCGAAAGGCATCGC ((((((....)))..))), the Tm in series [1] was 53.1 °C. In addition, the folding enthalpy in series [2] was -23 kcal/mol.

On to GCGGCCGAAAGGCCACGC ((((((....)))..))), for which the Tm in series [1] was determined as 65.1 °C. For the same sequence, the folding enthalpy in series [2] is -13.6 kcal/mol.

As to GCGGCCGAAAGGCTCGC ((((((....))).))), in series [1], the Tm was 68.8 °C. Besides, the folding enthalpy in series [2] is -23.5 kcal/mol.

As to GCGGCGACCCGC ((((....)))), the Tm in series [1] is 57.3 °C. In addition, in series [2], the folding enthalpy was -15.4 kcal/mol.

GCGGCGATCCGC ((((....)))): the Tm in series [1] is 54 °C. In series [2], the folding enthalpy is -16.7 kcal/mol.

As to GCGGCGCCCCGC ((((....)))), the Tm in series [1] came out at 52.7 °C. In addition, in series [2], the folding enthalpy is -16.4 kcal/mol.

As for GCGGCGCCGAAAGGCCGC (((..(((....)))))), the Tm in series [1] is 67.2 °C. In series [2], the folding enthalpy is -14.3 kcal/mol.

For GCGGCGCGAAAGCACGGC ((.(.((....)).).)), in series [1], the Tm turned out to be 56.4 °C. In addition, the folding enthalpy in series [2] was -20.5 kcal/mol.

With GCGGCGCGAAAGCCCGGC ((.(.((....)).).)), the Tm in series [1] came out at 59.8 °C. Moreover, the folding enthalpy in series [2] is -14.6 kcal/mol.

As for GCGGCGCGAAAGCGAAGC ((..(((....)))..)), the Tm in series [1] is 68.1 °C. The folding enthalpy in series [2] was -29 kcal/mol.

GCGGCGCGAAAGCGAGGC ((..(((....)))..)): in series [1], the Tm came out at 63.9 °C. Also, in series [2], the folding enthalpy is -24.8 kcal/mol.

Take GCGGCGCGAAAGCGATGC ((..(((....)))..)): the Tm in series [1] stood at 69.1 °C. In addition, the folding enthalpy in series [2] is -38.6 kcal/mol.

GCGGCGCGAAAGCGTTGC ((..(((....)))..)): in series [1], the Tm was 66.5 °C. Further, the folding enthalpy in series [2] was -21.2 kcal/mol.

Turning to GCGGCGCGAAAGCTCGGC ((.(.((....)).).)), in series [1], the Tm was found to be 44.4 °C. Also, the folding enthalpy in series [2] is -17.4 kcal/mol.

Turning to GCGGCGGCCCGC ((((....)))), in series [1], the Tm worked out at 58.5 °C. The folding enthalpy in series [2] is -13.8 kcal/mol.

As for GCGGCTCCGAAAGGACGC (((..(((....)))))), the Tm in series [1] came out at 54.7 °C. For the same sequence, the folding enthalpy in series [2] was -41.2 kcal/mol.
